Consider 19 molecules from article PMC3089497 (The Journal of Biological Chemistry, 2011).

The target in one test is p97 ATPase (Mus musculus, UniProt Q01853). Nature of the test: p97 ATPase assay. Format: biochemical.
Test [1] has as its system Ub^G76V-GFP. Nature of the test: Ub^G76V-GFP reporter accumulation assay. Conditions: for Score in Ub^G76V-GFP accumulation screen: rescreen of 160 kinase inhibitors. Format: cell-based, human. In outline:
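Dual-reporter HeLa cells expressing UbG76V-GFP were seeded at 5000 per well and grown 16 h. They were exposed to DMSO, MG132 or test compound in modified DMEM (no phenol red, folic acid, riboflavin or vitamin B12) for 2–3 h. Two GFP images per well (100-ms exposure) were taken by automated microscopy. Mean GFP intensity per cell area was averaged over about 500 cells, background-corrected using reporter-free cells, and normalized to DMSO-treated cells.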

Test [2] has as its system Luc-ODC. The test is described as follows: Luc-ODC reporter degradation assay. Format: cell-based, human. The settings on record: for IC50: Homo sapiens, read-out: IC50 Luc-ODC.
Test [3] relates to Ub^G76V-GFP. The test is described as follows: cells. Format: cell-based, human. Conditions: for IC50: Homo sapiens, read-out: IC50 Ub^G76V-GFP.
Test [4] relates to ODD-Luc. Nature of the test: ODD-Luc reporter degradation assay. Format: cell-based, human. Conditions: for IC50: Homo sapiens, read-out: IC50 ODD-Luc.
Another test deals with C522A-p97 (Mus musculus, UniProt Q01853, C522A). Nature of the test: In vitro ATPase assay of C522A-p97. Format: biochemical. Conditions: compared with wild-type p97. In outline:
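The C522A p97 mutant was made by site-directed mutagenesis of the wild-type p97 plasmid. It was assayed for in vitro ATPase activity beside wild-type p97, and inhibition was read from titration curves of test compound.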

For the next test, the system named is TCRα-GFP. The test is described as follows: ERAD reporter TCRα-GFP degradation in HEK293 cells. Format: cell-based, human. The settings on record: 5 or 10 μM, 2 h CHX chase. Put shortly: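 HEK293 cells stably expressing the ERAD reporter TCRα-GFP were pretreated with MG132 and washed. They were then incubated with CHX plus test compound for 2 h before harvest, and reporter levels were assessed by immunoblotting.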

In test [5] the test system is ODD-Luc. Nature of the test: ODD-Luc reporter accumulation assay. Format: cell-based, human. Conditions: 7.5 μM for 2 h, relative to DMSO. In outline:
(§1)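 HeLa cells stably expressing UbG76V-GFP were lentivirally transduced with ODD-Luc or Luc-ODC and kept under puromycin (2.5 μg/ml). Cells were seeded at 5000 per well and grown 16 h. They were treated 2–3 h in modified DMEM (no phenol red, folic acid, riboflavin or vitamin B12) containing DMSO, MG132 or test compound. d-Luciferin (1 mg/ml in PBS, stock) was added, followed by 5 min shaking at room temperature. Luminescence was read with […] integration and normalized to DMSO.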

The subject of test [6] is Luc-ODC. The test is described as follows: Luc-ODC reporter accumulation assay. Format: cell-based, human. The settings on record: 30 μM for 2.5 h, relative to DMSO. In outline:
as §1

[7] abbreviates: read-out: IC50 p97 ATPase, in vitro, WT p97, triplicate, ± S.D.
Where [8] appears, read: IC50 p97 ATPase, in vitro, WT p97, triplicate, ± S.D.

Several values for one entry are separate records, joined by “and”; a condition that tells them apart may be missing. Identical values can stand only once. Like-named read-outs stand apart in the source and are kept apart here. Peptide text beside a SMILES is read from it. * marks the point of attachment. Cbz = O=C(OCc1ccccc1)*

Sequence of p97 ATPase (Q01853 whole entry): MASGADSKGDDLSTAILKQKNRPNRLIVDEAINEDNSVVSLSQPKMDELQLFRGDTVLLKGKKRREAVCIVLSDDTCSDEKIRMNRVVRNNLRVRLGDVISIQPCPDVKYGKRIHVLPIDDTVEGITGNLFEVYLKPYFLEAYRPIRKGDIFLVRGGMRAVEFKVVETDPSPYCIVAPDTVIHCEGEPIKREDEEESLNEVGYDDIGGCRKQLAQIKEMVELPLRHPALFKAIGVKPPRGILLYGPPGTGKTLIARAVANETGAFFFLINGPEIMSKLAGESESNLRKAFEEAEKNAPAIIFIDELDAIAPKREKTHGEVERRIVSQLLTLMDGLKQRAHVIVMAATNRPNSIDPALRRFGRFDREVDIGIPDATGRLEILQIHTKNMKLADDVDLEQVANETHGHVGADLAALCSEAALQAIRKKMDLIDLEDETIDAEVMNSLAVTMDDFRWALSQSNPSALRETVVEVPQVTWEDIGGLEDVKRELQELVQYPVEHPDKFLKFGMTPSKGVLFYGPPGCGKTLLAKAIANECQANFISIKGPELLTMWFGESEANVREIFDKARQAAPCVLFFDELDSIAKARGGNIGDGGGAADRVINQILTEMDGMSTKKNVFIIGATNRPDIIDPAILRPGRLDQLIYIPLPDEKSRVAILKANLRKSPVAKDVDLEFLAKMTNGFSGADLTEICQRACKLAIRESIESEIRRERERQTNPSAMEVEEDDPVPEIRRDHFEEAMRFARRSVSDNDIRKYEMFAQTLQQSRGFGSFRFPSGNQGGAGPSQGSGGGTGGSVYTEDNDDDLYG
Sequence of C522A-p97 (Q01853 whole entry C522A): as the sequence (Q01853 whole entry) above, with C522A counted along it

`CC[n+]1c(/C=C/N(C)c2ccccc2)n(-c2ccccc2)c2ccc(-c3nc4ccccc4s3)cc21` [Compound 1, Akt inhibitor IV]: the concentration for half-maximal inhibition (IC50) – broadly, the concentration that inhibits the measured activity by half – at p97 ATPase (setting [7]) stood at 12 ± 5 µM.
Still for that read-out and setting: to `O=c1[nH]c2ccccc2n1C1CCN(Cc2ccc(-c3nc4cc5[nH]cnc5cc4nc3-c3ccccc3)cc2)CC1` [Compound 2, Akt inhibitor VIII] belongs 43 ± 4 µM.
On to `CCN(CC)CCCCN1c2ccccc2Oc2ccc(Cl)cc21` [Compound 3, Akt inhibitor X], for which, in the test with Ub^G76V-GFP [1], the “Score in Ub^G76V-GFP accumulation screen” value was “did not score as positives”. Besides, the half-maximal inhibitory concentration (IC50) is 11 ± 5 µM in the test with Luc-ODC [2], 16 ± 9 µM in the test with Ub^G76V-GFP [3], > 50 µM on p97 ATPase and 14 ± 11 µM in the test on ODD-Luc [4].
As to `O=C1c2ccccc2-c2nc3nnnn3nc21` [Compound 4, PDK1/Akt/Flt], on p97 ATPase (setting [7]), the IC50 was > 50 µM.
As to `COc1ccc2c(c[n+](C)c3c4cc5c(cc4ccc23)OCO5)c1OC` [Compound 5, Chelerythrine chloride], the IC50 amounted to 1.9 ± 0.7 µM in the test on Luc-ODC [2], 2.2 ± 1 µM in the test on Ub^G76V-GFP [3], 24 ± 11 µM at p97 ATPase (setting [8]) and 3.4 ± 0.2 µM with ODD-Luc [4].
Take `CO[C@H]1[C@@H](OC)C[C@H](C)[C@@H](OC)C2=CC(=O)C=C(NC(=O)/C(C)=C/C=C\[C@H](OC)[C@@H](OC(N)=O)/C(C)=C/[C@@H]1C)C2=O` [Compound 6, Herbimycin A, Streptomyces sp.]: the “Effect on Luc-ODC degradation (in words)” value in the test with Luc-ODC [2] is “very little activity”. The 50% inhibitory concentration (IC50) was > 30 µM in the test on Luc-ODC [2], 2.8 ± 1.6 µM with Ub^G76V-GFP [3], > 50 µM against p97 ATPase (setting [8]) and 5 ± 2 µM in the test with ODD-Luc [4].
In the case of `O=[N+]([O-])C=Cc1ccc2c(c1)OCO2` [Compound 7, 3,4-methylenedioxy-β-nitrostyrene], the “Accumulation of Ub^G76V-GFP” value with Ub^G76V-GFP [1] (7.5 or 30 μM, 3 h) is recorded as < 2 fold. Further, the “Score in Ub^G76V-GFP accumulation screen” value with Ub^G76V-GFP [1] is reported as “did not score as positives”. Further, the “Effect on Luc-ODC degradation (in words)” value in the test on Luc-ODC [2] is “very little activity”. Moreover, the IC50 in the test with Luc-ODC [2] was > 30 µM; in the test on Ub^G76V-GFP [3], 1.6 ± 0.4 µM; at p97 ATPase (setting [8]), ≤ 10 µM and 1.7 µM; in the test on ODD-Luc [4], 5.9 ± 1.5 µM. The “Stabilization of Ub^G76V-GFP” value with Ub^G76V-GFP [3] (1.7 μM) was 2 fold. Also, the “Stabilization of Ub^G76V-GFP (in words)” value in the test on Ub^G76V-GFP [3] (7.5 μM) is “almost complete stabilization”. Also, the “IC50 for p97-dependent versus p97-independent reporters” value with Ub^G76V-GFP [3] (fold lower, Ub^G76V-GFP vs ODD-Luc) turned out to be 3.5 fold. In addition, the “Activity toward C522A-p97 ATPase (in words)” value on C522A-p97 is given as “poor activity”. Moreover, the “Degradation of TCRα-GFP” value in the test on TCRα-GFP is reported as “potently blocked”.
As to `CN[C@@H]1C[C@H]2O[C@@](C)([C@@H]1OC)n1c3ccccc3c3c4c(c5c6ccccc6n2c5c31)C(=O)NC4` [Compound 8, Staurosporine, Streptomyces sp.], the IC50 at p97 ATPase (setting [7]) is > 50 µM.
On the same count and under the same terms, to `Cc1ccc(S(=O)(=O)/C=C/C#N)cc1` [Compound 9, BAY 11-7082] belongs 12 ± 1 µM; to `CCn1cnc2c(Nc3cccc(Cl)c3)nc(N[C@@H]3CCCC[C@@H]3N)nc21` [Compound 10, Cdk1 Inhibitor, CGP74514A], 17 ± 3 µM.
The same measure, in the same setting: to `Cc1ccc(NC2=CC(=O)c3sc(C)nc3C2=O)cc1` [Compound 11, Cdk4 inhibitor III] belongs 13 ± 0.5 µM.
Consider `O=C1c2ccccc2-[n+]2ccc3c([nH]c4ccccc43)c21` [Compound 12, Fascaplysin], for which the “Effect on Luc-ODC degradation (in words)” value with Luc-ODC [2] is reported as “very little activity”. The IC50 in the test on Luc-ODC [2] was > 30 µM; in the test on Ub^G76V-GFP [3] it was 0.9 ± 0.1 µM; against p97 ATPase (setting [8]), > 50 µM; in the test on ODD-Luc [4], 6.9 ± 1.9 µM.
For the molecule `Cn1nc2c3c(cccc31)C(=O)c1ccccc1-2` [Compound 14, JNK inhibitor, negative control], on p97 ATPase (setting [7]), the IC50 is > 50 µM.
The same measure, in the same setting: under `COC(=O)[C@@]1(O)C[C@H]2O[C@]1(C)n1c3ccccc3c3c4c(c5c6ccccc6n2c5c31)C(=O)NC4` [Compound 15, K-252a, Nocardiopsis sp.] stands 26 ± 2 µM.
The same measure, in the same setting: to `O=C1NC(=O)c2cc(Nc3ccc(F)cc3)c(Nc3ccc(F)cc3)cc21` [Compound 16, PKCbII/EGFR inhibitor] belongs > 50 µM; to `N#Cc1cnc2cnc(NCc3cccnc3)cc2c1Nc1ccc(F)c(Cl)c1` [Compound 17, Tpl2 kinase inhibitor], > 50 µM.
As to `O=C(O)C=Cc1ccc2c(c1)OCO2` [Compound 18, 3,4-Methylenedioxycinnamic acid], the “Effect on Ub^G76V-GFP degradation (in words)” value in the test on Ub^G76V-GFP [3] is recorded as “greatly diminished activity”.
For `CC(C)C[C@@H](C=O)NC(=O)[C@H](CC(C)C)NC(=O)[C@H](CC(C)C)NC(=O)OCc1ccccc1` [MG132] (Cbz-Leu-Leu-Leu-aldehyde), the “Ub^G76V-GFP reporter accumulation” value in the test with Ub^G76V-GFP [1] (7.5 μM for 2 h, relative to DMSO) is listed as ~20 fold. The ODD-Luc reporter accumulation in the test with ODD-Luc [5] is on record as ~20 fold. In the test on Luc-ODC [2] (fold higher), the “IC50 with Luc-ODC reporter relative to Ub^G76V-GFP and ODD-Luc reporters” value was ~3 fold. In the test with Luc-ODC [6], the Luc-ODC reporter accumulation was 1.6 fold.
For `NS(=O)(=O)OC[C@@H]1C[C@@H](n2ccc3c(N[C@H]4CCc5ccccc54)ncnc32)C[C@@H]1O` [MLN4924], in the test on Luc-ODC [2], the “Effect on Luc-ODC degradation (in words)” value was “had no effect”. Besides, in the test on Ub^G76V-GFP [3], the “Effect on Ub^G76V-GFP degradation (in words)” value is “had no effect”. Also, the “Effect on ODD-Luc degradation (in words)” value in the test on ODD-Luc [4] is “strong stabilization”.
